Screens (PubChem BioAssay)
STAT1 inh: STAT1 signaling inhibition. NIH 3T3 STAT1-luciferase reporter, IFN-gamma, luminescence. 200,000 tested, 0.35% active. inhibition, % at 5.5 µM;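 active = inhibition above a set limit, the mean inhibition across all tested compounds plus 3 SD, cut at about 34% in these data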
NF-kB neuron act: raises NF-kB expression in human neuronal cells. NF-kB reporter expression; stronger effect = higher value. 190,000 tested, 1.6% active. fold change at 12.5 µM; in the data active = fold change above about 3.3
APP 5'UTR act: activates APP 5'UTR luciferase reporter; AID 1276; SH-SY5Y APP 5'UTR luciferase reporter, luminescence; zero percent = DMSO vehicle wells; activation, % at 2 µM; 190,000 tested, 1% active;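 active = activation above a set limit, based on mean plus 3 SD of controls, cut at about 140% in these data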
STAT1 act: activators of IFN-gamma induced STAT1 signaling | NIH 3T3 STAT1-luciferase reporter, luminescence; 100% = IFN-gamma alone, no compound | activation (% of control), % at 5.5 µM | 200,000 tested, 2.6% active | AID 932;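 active = activation above the screen-wide mean activation plus 3 SD, cut at about 130% in these data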
STAT3 activator: activators of IL-6 induced STAT3 signaling; U3A cells, IL-6 STAT3-luciferase reporter, luminescence; 100% = signal with IL-6 EC80 alone; activation (% of control), % at 5.6 µM; 190,000 tested, 0.91% active;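 active = activation above the screen-wide mean of compound activation plus 3 SD, cut at about 130% in these data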
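system = STAT3-luciferase reporter U3A cells | reagent = IL-6 stimulus at 33 ng/mL final | timing = 1 h compound pre-exposure, 6 h IL-6 stimulation, 37 °C | measured by = luminescence | evaluation = % activation versus median of IL-6-stimulated wells | control set = IL-6-only wells as 100% reference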
STAT3 inh-1: STAT3 signaling inhibition | 190,000 tested, 0.89% active | AID 862 | U3A cells, IL-6 STAT3-luciferase reporter, luminescence; host cell line lacks STAT1 | inhibition, % at 5.5 µM;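 active = inhibition above the mean inhibition across all screened compounds plus 3 SD, cut at about 44% in these data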
STAT3 inh-2: STAT3 inhibition, confirmation assay. shares compounds with STAT3 inh-1. U3A cells, IL-6 STAT3 luciferase reporter, luminescence; cell line lacks STAT1. inhibition, % at 5.7 µM. 1,200 tested, 45% active. AID 1265;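 active = inhibition above the hit cutoff computed for the primary STAT3 screen, cut at about 44% in these data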
NFkB inh STAT3ct: NF-kappaB inhibition in STAT3 inhibitor counter-screen. 1,200 tested, 36% active. HEK293T NF-kB luciferase reporter, TNF-alpha induced. AID 1308. inhibition, % at 5.7 µM. shares compounds with STAT3 inh-1;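 active = inhibition above the mean of solvent-only control wells plus 3 SD, cutoff set per campaign, cut at about 13% in these data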
STAT1 inh 2: STAT1 inhibition in STAT3 inhibitor counter-screen. NIH 3T3 STAT1-luciferase reporter, IFN-gamma induced, luminescence. shares compounds with STAT3 inh-1. 1,200 tested, 27% active. inhibition, % at 5.7 µM. AID 1317;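 active = inhibition above the mean plus 3 SD of solvent-only control wells, limit set per screening run, cut at about 16% in these data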
A number is an active result; n = inactive; x = no result given. Shown are actives, neighbours in structure and some others; about 5.1% of the full set was active somewhere.

SMILES	STAT1 inh	NF-kB neuron act	APP 5'UTR act	STAT1 act	STAT3 activator	STAT3 inh-1	STAT3 inh-2	NFkB inh STAT3ct	STAT1 inh 2
CCN(CC)CCNC(=S)N1CCn2c(nc3ccccc32)C1	n	n	n	n	n	n	x	x	x
O=C(Nc1ccc2c(c1)OCO2)N1CCN(Cc2ccco2)CC1	n	n	n	n	n	45	n	n	n
C[n+]1c2n(c3ccccc31)N=C(c1cc(C(C)(C)C)c(O)c(C(C)(C)C)c1)CS2	n	n	n	n	n	79	79	37	n
O=C(Cn1cc(S(=O)(=O)N2CCN(c3ccccc3F)CC2)c2ccccc2c1=O)NCCCN1CCCCCC1	n	n	n	n	n	n	x	x	x
COc1ccc(C(=O)NCc2ccc(-c3nc4ccccc4s3)cc2)cc1	n	n	n	n	n	n	x	x	x
COCCNC(=O)C(c1cccs1)N(C(=O)Cn1nnc2ccccc21)c1ccccc1 (stereo not drawn)	n	n	n	n	n	n	x	x	x
O=C(Nc1nsc(-c2ccccc2)n1)c1cccs1	n	4.2	149	148	n	45	n	n	n
C/C(=N\NC(=O)C1=NNC(=O)C1C)c1cccs1 (stereo not drawn)	n	n	n	n	n	n	x	x	x
Brc1ccc(-c2cn3nc4c(nc3n2)CCCC4)cc1	n	n	186	n	n	77	n	n	n
CNc1nc2cc([N+](=O)[O-])c([N+](=O)[O-])cc2nc1NC	n	n	n	n	n	72	65	28	20
COc1ccc(CC(=O)Nc2cccc(S(=O)(=O)N3CCCCCC3)c2)cc1OC	n	n	n	n	n	74	75	27	19
Cn1nc(C(C)(C)C)cc1C(=O)NCc1ccc(N2CCCC2=O)cc1	n	n	n	n	n	59	63	29	33
COc1ccc(CC(=O)Nc2cccc(SC)c2)cc1OC	n	n	n	n	n	47	44	n	n
COc1ccc(-c2nn3c(-c4ccccc4)nnc3s2)cc1	n	n	n	n	n	n	x	x	x
CCOC(=O)Cc1csc(N/N=C/c2ccc(C(F)(F)F)cc2)n1	n	n	n	n	n	60	n	13	n
CC(CCCC(C)(C)O)NC(=O)c1cc(COc2ccc3ncccc3c2)on1 (stereo not drawn)	n	n	n	n	n	63	63	21	24
O=C(c1cc(-c2ccc3c(c2)OCO3)on1)N1CCOCC1	n	n	n	n	n	52	n	n	n
CCOc1cccc(C(=O)Nc2nnc(-c3ccco3)s2)c1	n	3.3	n	n	n	47	n	n	n
CCC(C)(C)C1CCC(=NNC(=S)Nc2cccnc2)CC1 (stereo not drawn)	n	n	n	n	n	n	x	x	x
Cc1ccc(-c2nc3cccnc3s2)cc1NC(=O)C1c2ccccc2Oc2ccccc21	n	n	n	n	n	n	x	x	x
CC(=O)c1c(C)[nH]c(C(=O)CN2C(=O)NC(C)(c3ccc(C)cc3)C2=O)c1C (stereo not drawn)	n	n	n	n	n	n	x	x	x
CC(=O)c1c(C)[nH]c(C(=O)COc2cc(C)cc(C)c2)c1C	n	n	n	n	n	44	n	n	n
Cc1cc(OCC(=O)Nc2ccncc2)ccc1Br	n	n	n	n	n	57	52	n	n
O=C(Nc1ccc(N2CCOCC2)cc1)c1cn2ccccc2n1	n	n	n	n	n	76	n	n	n
CCC(=O)Nc1cc2nn(-c3ccc(C)cc3)nc2cc1C	n	n	n	n	n	82	51	14	n
CC1(/[N+]([O-])=C/c2ccccc2F)CCCCC1=O (stereo not drawn)	n	n	n	n	n	n	x	x	x
O=C(CCn1nnc2ccccc21)N/N=C\Cc1ccccc1	n	n	n	n	n	n	x	x	x
COc1ccc(C2=CC(=O)OC3(CCCC3)O2)cc1	n	n	n	n	n	n	x	x	x
CC(=O)Nc1ccccc1OCC(=O)c1cc(C)n(Cc2cccs2)c1C	n	n	n	n	n	79	84	27	n
